From PubChem
Efa HMGR inh: E. faecalis class II HMG-CoA reductase inhibition; purified E. faecalis HMGR, NADPH absorbance 340 nm kinetic; inhibition, % at 10 µM; 190,000 compounds, 0.41% hits;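 active = inhibition above a set limit, the median over all tested compounds plus 3 SD, cut at about 9.5% in these data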;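 note: enzyme runs in reverse so mevalonate oxidation gives rising NADPH absorbance; 0% = complete reaction with DMSO and 100% = background rate lacking mevalonate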
bCat nuc transl: beta-catenin nuclear translocation modulation. nuclear translocation activity, % at 5 µM. HeLa beta-catenin nuclear translocation, immunofluorescence imaging. 190,000 compounds, 0.3% hits. AID 1665;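 active = nuclear translocation activity above 50% at 5 µM, with a well cell count of 50 or more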;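 note: per-cell ratio of nuclear to cytoplasmic median beta-catenin stain intensity; plate controls were DMSO negative control for no effect and GSK-3 inhibitor IX positive control for full effect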
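Assay system: human HeLa cells, native beta-catenin; doses: 5 µM primary, 0.02–20 µM confirmation; incubation: compound treatment 24 h, 37°C, 5% CO2; technique: fluorescence imaging of beta-catenin antibody stain plus DAPI; measure: % activation, nuclear-to-cytoplasmic median beta-catenin signal ratio per cell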
EP2 modulator: modulators of human EP2 prostaglandin E2 receptor. 260,000 compounds, 0.83% hits. EP2-expressing cells, cAMP HTRF FRET, PGE2 co-stimulation. induction, % at 25 µM. P43116. AID 940;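 active = compounds whose cAMP rise, as percent of the full-agonist control response, exceeds 60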;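 note: rat C6 glioma line stably carrying human EP2 under a CMV promoter; the protocol text gives 20 µM as final concentration; 100% = response of wells given 1 µM PGE2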
Target sequence (P43116 whole entry, looked up): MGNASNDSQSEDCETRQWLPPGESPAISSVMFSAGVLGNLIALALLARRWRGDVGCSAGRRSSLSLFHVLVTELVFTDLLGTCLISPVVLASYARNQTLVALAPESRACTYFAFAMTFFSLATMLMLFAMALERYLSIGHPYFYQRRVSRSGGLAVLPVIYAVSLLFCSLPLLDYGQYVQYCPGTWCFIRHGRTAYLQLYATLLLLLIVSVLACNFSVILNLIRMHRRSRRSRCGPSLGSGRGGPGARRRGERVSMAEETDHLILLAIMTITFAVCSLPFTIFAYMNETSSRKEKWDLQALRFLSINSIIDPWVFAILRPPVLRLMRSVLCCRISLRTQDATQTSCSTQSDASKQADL
MT stabilize HCS: microtubule stabilizers in HeLa cells; HeLa tubulin immunostaining HCS, 24 h; share of cells brighter than vehicle mean+2SD; % tubulin-high responders, % at 10 µM; 200,000 compounds, 0.83% hits; AID 2205;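 active = plate Z-score above 3 for both tubulin-high and condensed-nucleus cell shares, with cell loss under 80%, at 10 µM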;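 note: anti alpha tubulin signal scored within the nucleus-defined area of each cell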
TbHK1 inh: T. brucei hexokinase 1 inhibition. recombinant TbHK1, G6PDH-coupled NADH A340. inhibition, % at 10 µM. 220,000 compounds, 0.11% hits;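 active = inhibition of 50% or more in the single-dose primary screen; inactive = inhibition below 50%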
EP2 antag: blocks the human prostaglandin E2 receptor EP2; C6 glioma cells expressing human EP2, cAMP TR-FRET; cells stimulated with saturating PGE2; inhibition, % at 25 µM; 260,000 compounds, 0.52% hits; AID 1422;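 active = percent inhibition above 40 after rounding to a whole number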;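 note: rat C6 glioma host cells with rolipram phosphodiesterase inhibitor present; the protocol text gives 20 µM as final concentration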
The depositor's hits bear a star; ? = inconclusive; . = not tested or not shown; ! = not confirmed by another sample. Compounds with a hit are over-represented: about 2.4% of the library has one in this group of screens.

SMILES	Efa HMGR inh	bCat nuc transl	EP2 modulator	MT stabilize HCS	TbHK1 inh	EP2 antag
COc1ccccc1-c1cc(C(=O)N2C[C@H](C)N(Cc3ccco3)C[C@@H]2C)[nH]n1	.	.	-100	.	.	.
COc1ccc(NC(=O)CSc2nnc3c4c5c(sc4nc(C)n23)CCCC5)cc1	.	.	-19	.	.	10
N#C/C(=C\Nc1ccccc1O)c1nc2ccccc2o1	-6	8	-105	3	0	54*
Cc1cc(C)c(C(=O)/C=C/C=C/c2ccccc2)c(=O)[nH]1	-3	10	-4	2	-50	7
COc1ccccc1Nc1nc2ccc(C)cc2cc1C#N	-1	.	61*	3	-2	.
COc1ccc(-c2c(C#N)c(N)nc3c2CCc2ccccc2-3)cc1OC	-2	.	5	34*	-11	5
CCN1C(=O)/C(=C/c2ccc(C)s2)SC1=Nc1ccc(OC)cc1	-4	5	34	33*	-14	7
CCN1/C(=C/c2ccc3cccc(C)c3[n+]2CC)Sc2ccccc21	-3	.	-69	7	-8	63*!
Cn1c(SCc2ccc(C(C)(C)C)cc2)nnc1-c1cccnc1	.	.	2	.	.	6
Cc1cc(C)c2[nH]c(=O)c(CN(Cc3ccco3)C(=O)NC3CCCCC3)cc2c1	.	.	27	.	.	6
CCOC(=O)c1c2ccc(OCC(=O)N/N=C/c3ccc(Cl)cc3)cc2n2ccccc12	7	-2	-9	15	-2	.
Nc1cc(S(=O)(=O)N2CCCC2)ccc1Cl	.	.	-46	.	.	10
COC(=O)Cc1cc(=O)n2[nH]cnc2n1	30*	-1	14	3	0	12
Cc1cc(C)c(C(=O)/C=C/c2ccc(C(C)C)cc2)c(=O)[nH]1	0	3	3	2	-28	83*
CC(OC(=O)C1=NNC(=O)CC1)C(=O)Nc1ncc(Cl)cc1Cl (stereo not given)	1	-3	9	2	-2	4
CCOC(=O)C(C)(C)Sc1nnc(COc2ccc(Br)cc2)n1CC	.	.	-22	.	.	4
Cc1ccc(NC(=O)c2cc(N3C(=O)C=CC3=O)ccc2N2CCOCC2)cc1Cl	-7	.	-59	4	13	94*
c1ccc(-c2nnsc2-c2nc3ccccc3[nH]2)cc1	12*	1	-43	2	-25	6
O=c1c2c(n3cnnc3n1-c1ccccc1)-c1ccccc1CC21CCCC1	-3	.	20	2	19	7
O=C1C(=O)c2ccccc2C(O)=C1C(CCc1ccccc1)C1=C(O)c2ccccc2C(=O)C1=O	.	.	27	.	.	42*
Cc1ccc(NC(=O)CSc2nnc(CN3CCOCC3)n2C)cc1Cl	.	.	-21	.	.	11
O=C1C(c2cc(=O)c3ccccc3[nH]2)=C(O)c2ccccc21	1	-2	-18	2	-1	10
CNCc1nc2ccccc2[nH]1	13*	-1	17	4	1	7
O=C(Nc1nc(-c2nc3ccccc3s2)cs1)C1COc2ccccc2O1 (stereo not given)	-6	-2	-43	6	-10	42*
C=CCNC(=O)C1CC(=O)N(c2ccc(OCC(=O)Nc3cccc(Cl)c3)cc2)C1 (stereo not given)	.	.	-24	.	.	7
SMILES	Efa HMGR inh	bCat nuc transl	EP2 modulator	MT stabilize HCS	TbHK1 inh	EP2 antag
CC(C)c1ccc(C2C3=C(COC3=O)Nc3cc4c(cc32)OCO4)cc1 (stereo not given)	-4	74*	16	5	-5	3
O=C(Nc1ccccc1Cl)c1cccs1	-6	-3	5	1	-1	10
CCS(=O)(=O)N1CCC[C@H]1Cn1nc(-c2ccc(F)cc2)ccc1=O	.	.	-17	.	.	.
Fc1ccccc1/C=N/NC(=S)Nc1ccc(Cl)cc1Cl	-6	?	4	17*	2	8
CC(C)(C)n1cnc2cc(NCc3cccs3)ccc21	-7	1	-57	3	7	8
Cc1cc2c(C)ccc(C)c2nc1SCC(=O)O	.	.	79*	.	.	14
COc1cccc(NC(=O)CSc2nnc(CNc3nc(-c4ccccc4)cs3)n2C)c1	.	.	11	.	.	23
C=C(C)Cc1c(C)[nH]c(=S)[nH]c1=O	.	.	3	.	.	11
Cc1nonc1CC(=O)NC1(c2ccc(F)cc2)CCCC1	.	.	0	.	.	5
CC(C)N(CCC(=O)c1ccc2ccccc2c1)Cc1ccccc1	.	.	-11	.	.	76*
Cc1ccc(NC(=S)NC(=O)CC2CC(C)(C)OC2=O)cc1 (stereo not given)	28*	1	-21	3	-15	10
COCCn1c(C)cc(C(=O)COc2ccc(C)nc2[N+](=O)[O-])c1C	13*	-1	-30	3	-9	8
C[C@]12CC[C@H]3[C@@H](CCC4=CC(=O)CC[C@@]43C)[C@@H]1CC[C@@H]2C(=O)CO	-2	-3	-1	6	-2	13
CC1=C(C#N)C(c2ccccc2)C2=C(N1)c1ccccc1C2=O (stereo not given)	5	-4	8	24*	-11	6
N#CC1=C(N)Oc2c(ccc3cccnc23)C1c1cccnc1 (stereo not given)	-3	56*	6	22*	2	.
Cc1cc(C)nc(SCNC(=O)c2ccccc2)n1	11*	2	21	4	-2	3
COCCn1c(SCC(=O)N2CCc3ccccc32)nnc1C(C)C	.	.	-24	.	.	2
Cc1ccccc1S(=O)(=O)Nc1nc2ccccc2nc1N1CCOCC1	-2	-7	-20	3	-15	40*
CN(C)C(=O)CSc1nnc(-c2cccs2)n1C1CCCCC1	.	.	-15	.	.	9
CCOC(=O)c1oc2ccccc2c1NC(=O)c1cccc(OC)c1	-7	-1	63*	5	15	5
COC(=O)CSc1nc2c(c(-c3ccco3)c1C#N)CCCC2	-1	-2	46	5	3	22
Cc1ccc(Cn2cccc2C2=NC(C)CO2)cc1 (stereo not given)	-5	.	44	1	-4	12
O=C(/C=C\c1ccco1)Nc1cc([N+](=O)[O-])ccc1F	-1	56*	-17	4	-5	8
COCCn1nnnc1C(C(C)C)N1CCN(Cc2ccc3c(c2)OCO3)CC1 (stereo not given)	.	.	-17	.	.	7
Cc1c(C(=O)C(=O)N2CCCc3ccccc32)c2ccccc2n1C	-3	1	15	30*	-27	7
CCSc1nc(-c2ccccc2)c(C#N)c(=O)[nH]1	1	2	45	4	1	50*
COc1cc(C2CC(=O)c3cnc(N4CCN(Cc5ccccc5)CC4)nc3C2)cc(OC)c1OC (stereo not given)	-3	83*	17	43*	-16	8
